Compounds with a hit are over-represented: about 1.4% of the library has one in this group of screens.
DDE Tn6 FP inh = inhibitors of Tn6 peptide binding to human fibrin DD(E). P02675. Fibrin DD(E) TRITC-Tn6 fluorescence polarization displacement. inhibition, % at 8.3 µM. actives 0.21% (n = 370,000). AID 720509;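 active means inhibition above a per-campaign cutoff: mean of compounds within control limits plus 3 SD, cut at about 15% in these data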;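 further: 0% = median of all compound wells on the plate and 100% = blocking peptide control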
Target sequence (P02675 whole entry, looked up): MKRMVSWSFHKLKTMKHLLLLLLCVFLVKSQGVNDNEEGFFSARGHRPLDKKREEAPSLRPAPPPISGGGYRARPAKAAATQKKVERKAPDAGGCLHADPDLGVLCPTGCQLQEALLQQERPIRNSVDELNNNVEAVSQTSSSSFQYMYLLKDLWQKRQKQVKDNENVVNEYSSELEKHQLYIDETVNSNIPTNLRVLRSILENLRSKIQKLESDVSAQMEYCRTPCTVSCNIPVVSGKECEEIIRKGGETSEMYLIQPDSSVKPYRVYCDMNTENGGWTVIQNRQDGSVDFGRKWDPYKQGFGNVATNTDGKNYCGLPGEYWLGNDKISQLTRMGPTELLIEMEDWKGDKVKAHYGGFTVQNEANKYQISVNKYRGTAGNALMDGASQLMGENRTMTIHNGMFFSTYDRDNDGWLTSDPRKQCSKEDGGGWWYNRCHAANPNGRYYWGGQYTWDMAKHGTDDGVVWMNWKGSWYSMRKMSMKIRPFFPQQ
TAG inh = inhibitors of triacylglycerol accumulation; H9c2 cells, Nile Red lipid (TAG) fluorescence; cells loaded with 200 µM oleic acid; inhibition, % at 12.5 µM; actives 0.66% (n = 230,000);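 active means pattern-corrected inhibition of lipid staining of at least 50% with the nuclear-stain viability signal not falling by more than 50%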;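 further: 0% = DMSO wells and 100% = triacsin C control wells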
DAGLB inhibitor = diacylglycerol lipase beta (human) inhibition; HEK293T DAGLB membrane lysate, EnzChek fluorogenic substrate; inhibition, % at 5.17 µM; actives 0.059% (n = 340,000); AID 504411; in the data active means inhibition above about 34%;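 further: 0% = enzyme with vehicle and 100% = wells lacking enzyme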
MT1-MMP act inh = MT1-MMP (human) activation inhibition; P50281; actives 0.061% (n = 360,000); HT1080 RFP-PRO-GFP cells, GFP/RFP ratio fluorescence, overnight; percent of plate control window, DMSO zero; GFP/RFP ratio change, % at 20 µM; AID 651647;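 active means GFP/RFP ratio change of at least 30% with cell ATP level not reduced by more than half and red fluorescence within 50% of control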
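Assay system: RFP-PRO-GFP reporter HT1080 cells; read-out basis: GFP/RFP fluorescence ratio; benchmarks: DMSO wells and RFP-L50D-GFP cells; doses: 20 µM single dose, 1% DMSO; schedule: overnight cell settling, then overnight compound exposure, 37 °C, 5% CO2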
Tn7 DDE FP = inhibitors of Tn7 peptide binding to human fibrin DD(E); FP displacement of FITC-Tn7 peptide from fibrin DD(E); 0% = median of compound wells per plate; inhibition, % at 8.3 µM; actives 0.13% (n = 370,000);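 active means inhibition above the mean of compounds falling within the control limits plus 3 SD of them, cut at about 14% in these data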;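 further: 0% = plate median of compound wells and 100% = 10 µM Aha-Tn7 peptide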
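Test system: human clot-derived fibrin DD(E) complex / Quantity: 2 µM final DD(E) protein / Incubation: 10 min plus 3 h, room temperature / Measured by: fluorescence polarization / Benchmarks: high control of 10 µM Aha-Tn7 peptide / Replicates: singlicate testing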
H9c2 protect = modulators protecting cardiomyocytes from myocardial damage. H9c2 cardiomyocytes, H2O2 injury protection, ATPLite, 2 h. protection from H2O2 cell death, % at 20 µM. actives 0.63% (n = 360,000);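 active means compounds giving at least 50% protection of heart cells from peroxide-induced death in the single-dose screen, raw or plate-pattern-corrected value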;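 further: 0% = DMSO wells with peroxide and 100% = DMSO wells without peroxide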
* = called active by the depositor; nt = no result given.

SMILES	DDE Tn6 FP inh	TAG inh	DAGLB inhibitor	MT1-MMP act inh	Tn7 DDE FP	H9c2 protect
CC(C)CCCCCCCCCCCCC(=O)NCC(=O)NC1C(O)C(O)C(Nc2ncnc3nc[nH]c23)OC1C(O)CO (centres undefined)	nt	85*	0	-54	nt	0
O=C(CCc1nc2ccccc2c(=O)[nH]1)OCCOc1ccc(Cl)cc1	-4	-3	-2	3	-6	66*
CC(=O)c1cccc(Nc2nc(-c3sc(N)nc3C)cs2)c1	4	-1	0	-1	8	70*
CC1=CC(C)(C)NC(=S)N1c1ccc(C)cc1	-4	nt	-1	-1	7	1
COc1ccc2c(c1)C[C@@H]1CC(C)(C)CN1S2(=O)=O	4	nt	nt	nt	-5	nt
Cc1ccc2cc(C#N)c(N3CCN(C(=O)c4cccs4)CC3)nc2c1	11	-16	-4	-3	7	58*
COc1cc(/C=N/NC(=O)c2[nH]nc3c2CCc2ccccc2-3)ccc1O	-3	nt	-5	nt	2	54*
COc1cccc(C(=O)Nc2cccc(NC(=O)c3ccccc3Cl)c2)c1	0	nt	1	2	-1	7
N#C/C(=C\c1ccc(O)c(O)c1)C(=O)NCCc1ccccc1	-2	10	29	2	4	77*
COc1cc(/C=N/N2C(=O)CSC2=S)ccc1O	-3	-5	-1	30	-3	8
Oc1ccc(CNc2cccc(F)c2)c2cccnc12	4	nt	nt	nt	4	nt
C=C1C(=O)C=C[C@]2(C)C[C@@H]3OC(=O)[C@](C)(O)[C@H]3C[C@@H]12	-2	57*	-4	6	5	8
O=S1(=O)c2ccc(Br)cc2OC[C@H](Cc2ccccc2)N1Cc1cn(Cc2ccc(Br)cc2)nn1	2	nt	nt	nt	0	nt
Cn1nc(C(=O)Nc2cc(Cl)ccc2N2CCCC2)c2ccccc2c1=O	1	5	0	1	3	-2
COc1cc(/C=N/NC(=O)c2cccnc2)ccc1OS(=O)(=O)c1ccc(F)cc1	-6	nt	1	4	-8	85*
CSCCOC(=O)c1[nH]c2c(c1C)C(=O)CC(c1ccco1)C2 (centres undefined)	-3	56*	1	1	-8	-9
O=C(COc1cccnc1[N+](=O)[O-])Nc1ccc(F)cc1	3	-8	-1	4	-3	2
CCc1ccc(C(=O)C(C)OC(=O)Cn2[nH]c(=O)c3ccccc3c2=O)cc1 (centres undefined)	-2	9	-4	-1	-6	44
O=C(c1ccco1)N1CCN(C(=O)c2cc(-c3ccncc3)nc3ccc(Br)cc23)CC1	7	3	-3	-19	1	53*
O=C(CCCN=C1NS(=O)(=O)c2ccccc21)OCC(=O)c1ccccc1	-4	2	4	-3	1	-2
Cc1cc(C)c2cc3c(N)c(C(=O)N4CCc5ccccc5C4)sc3nc2c1	-2	nt	5	-1	3	49*
CN(C)c1ccc(C(C(=O)NCC2CCCO2)N(Cc2ccccc2)C(=O)c2snc(C(N)=O)c2N)cc1 (centres undefined)	-5	nt	1	-3	0	51*
COc1ccc(CN2C(=O)C(C)Nc3ncnc(N4CCN(c5ccccc5)CC4)c32)cc1 (centres undefined)	3	0	0	-6	-4	32
Cc1cc[n+](-c2[nH]c(=O)sc2/C=N/NC([S-])=Nc2ccccc2)cc1	-5	-8	-3	-59	6	-1
Brc1ccc(C=Nc2ccc(Nc3ccccc3)cc2)s1	nt	39	10	49*	nt	-11
SMILES	DDE Tn6 FP inh	TAG inh	DAGLB inhibitor	MT1-MMP act inh	Tn7 DDE FP	H9c2 protect
CCOc1cccc(/C=N/Nc2ccc(S(=O)(=O)N(CC)CC)cn2)c1O	-6	nt	7	-3	5	57*
O=C(CSc1nnc(-c2cccs2)o1)c1ccc2c(c1)OCO2	-11	nt	nt	nt	-1	nt
CCOC(=O)[C@@]12CN(C(=O)OC(C)(C)C)CC=C1N(Cc1ccc(OC)cc1)C(=O)[C@H]2CC(=O)NCc1ccccc1	-11	nt	nt	nt	8	nt
N#CC(C#N)=c1ccc2c(c1)N1C3=C(CCCC3)CC3CCCCC31N=2 (centres undefined)	2	92*	3	-157	-5	28
COc1ccc2nc(C)cc(SCC(=O)N/N=C/c3ccc(O)cc3O)c2c1	3	nt	-1	-1	11	52*
O=C1NC(=S)S/C1=C\c1cc(Cl)cc(Cl)c1O	25*	-19	34	15	-12	3
CCOC(=O)/C(=C\c1cccnc1)C(=O)c1cc(C(C)=O)c(Nc2ccccc2)s1	nt	80*	13	-12	nt	-36
COC(=O)[C@]1(CC(C)C)N[C@H](c2ccc(-c3ccccc3)cc2)[C@@H]2C(=O)N(C)C(=O)[C@@H]21	10	45	-2	8	12	-2
CCOC(=O)c1cccc(Nc2nc(-c3cccnc3)nc3ccccc23)c1	3	53*	-4	-21	2	55*
COC(=O)Sc1nc(N2CCOCC2)c2c(c1C#N)CC(C)(C)OC2	-1	-19	-1	-5	4	55*
N#Cc1ccc(NC(=O)OC2CC3CC2[C@H]2CCCCN2[C@H]3Cc2ccccc2)cc1 (some centres undefined)	-3	nt	nt	nt	-1	nt
Cc1cccc(-n2c(SCc3cc(=O)n4ccsc4n3)nc3ccccc3c2=O)c1	3	20	0	-14	-1	67*
COc1cccc(-c2sc3cc(OC)c(OC)cc3c2-c2ccc(OCCN3CCCCC3)cc2)c1	nt	92*	1	-5	nt	-27
COC(=O)[C@]12C[C@H](CC(=O)NCC34CC5CC(CC(C5)C3)C4)C(=O)N(Cc3ccco3)C1=C[C@H](C(C)C)O[C@@H]2C1CC1	-11	nt	nt	nt	-3	nt
Cc1cc(O)c(C)c(O)c1/C=N/NC(=O)c1cccnc1	-4	nt	4	0	-9	51*
Cc1oc(C)c2c(=O)ccc3c(c12)OC(N)=C(C#N)C3c1ccccc1 (centres undefined)	3	-10	2	-52	-2	24
C=CCNC(=O)NC[C@@]1(C(=O)OC)CC(=O)N(C)[C@@H]1c1ccccc1	8	nt	nt	nt	9	nt
Cc1nn(CC(=O)OC(C)C(=O)Nc2ccccc2[N+](=O)[O-])c(C)c1[N+](=O)[O-] (centres undefined)	6	nt	-3	-3	3	4
COc1cc(C2C(C#N)=C(N)Oc3c2ccc2ccccc32)ccc1OCC(=O)Nc1ccccc1C (centres undefined)	-6	nt	2	-10	-5	-1
COc1ccccc1C(=O)COC(=O)Cn1[nH]c(=O)c2ccccc2c1=O	2	7	1	-1	-2	53*
COc1cccc(/C=N/Nc2ncnc3scc(-c4ccccc4)c23)c1OC	5	nt	-5	4	-2	60*
CC(C)(C)C(=O)Nc1ccc(C(=O)N/N=C/c2ccccc2OC(=O)c2ccccc2)cc1	-4	nt	-1	3	-6	52*
